# Data as given in ChEMBL document CHEMBL1151808, “Substrate promiscuity of the cyclic dipeptide prenyltransferases from Aspergillus fumigatus ( section sign)” (J Nat Prod, 2009).
# Active and inactive are the calls of the source. The rule behind the calls is not given here.
# Legend:
# [1] = target: Tryprostatin B synthase ftmPT1 (Aspergillus fumigatus) (UniProt Q4WAW7); test: Activity at 0.28 uM Aspergillus fumigatus FtmPT1 assessed as compound conversion at 1 mM after 2 hrs by HPLC analysis in presence of dimethylallyl diphosphate
# Tryprostatin B synthase ftmPT1 (Aspergillus fumigatus), sequence (Q4WAW7 whole entry): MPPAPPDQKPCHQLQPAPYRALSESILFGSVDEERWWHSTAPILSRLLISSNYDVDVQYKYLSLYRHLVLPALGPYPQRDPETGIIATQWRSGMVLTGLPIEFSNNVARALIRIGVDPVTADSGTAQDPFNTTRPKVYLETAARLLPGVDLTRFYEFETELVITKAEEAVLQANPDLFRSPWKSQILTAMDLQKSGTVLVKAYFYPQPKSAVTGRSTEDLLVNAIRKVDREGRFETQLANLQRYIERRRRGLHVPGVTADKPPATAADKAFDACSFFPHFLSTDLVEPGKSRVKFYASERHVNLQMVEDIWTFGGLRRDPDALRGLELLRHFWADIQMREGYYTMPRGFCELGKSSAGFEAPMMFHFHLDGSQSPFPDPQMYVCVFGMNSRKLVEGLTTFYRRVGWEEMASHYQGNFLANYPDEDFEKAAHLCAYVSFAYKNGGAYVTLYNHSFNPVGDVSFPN
# Outline: (§1)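 Performed in 50 mM Tris-HCl (pH 7.5) with 10 mM CaCl2, 1 mM tryptophan or derivative, and 2 mM DMAPP, using purified His6-tagged recombinant enzyme at 37 °C. Reactions were stopped with an equal volume of MeOH and protein removed by centrifugation. Products were quantified by RP18 HPLC as the conversion rate of substrate. Two independent assays were run.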
# [2] = target: Tryprostatin B synthase ftmPT1 (Aspergillus fumigatus) (UniProt Q4WAW7); test: Activity at 1.68 uM Aspergillus fumigatus FtmPT1 assessed as compound conversion at 1 mM after 2 hrs by HPLC analysis in presence of dimethylallyl diphosphate
# [3] = target: Tryprostatin B synthase ftmPT1 (Aspergillus fumigatus) (UniProt Q4WAW7); test: Ratio Kcat to Km for Aspergillus fumigatus FtmPT1 by HPLC analysis relative to L-tryptophan
# [4] = target: Tryprostatin B synthase ftmPT1 (Aspergillus fumigatus) (UniProt Q4WAW7); test: Activity at 0.54 uM Aspergillus fumigatus FtmPT1 assessed as compound conversion at 1 mM after 2 hrs by HPLC analysis in presence of dimethylallyl diphosphate; outline: as §1
# Aspergillus fumigatus [5] = test: Activity at 1.62 uM Aspergillus fumigatus CdpNPT assessed as compound conversion rate at 1 mM after 16 hrs by HPLC analysis in presence of dimethylallyl diphosphate relative to L-tryptophan
# Outline: (§2)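 His6-CdpNPT (1.62 µM) or His6-FtmPT1 (1.68 µM) with 1 mM tryptophan derivative and 2 mM DMAPP in Tris-HCl pH 7.5/CaCl2, 37 °C for 2 or 16 h. MeOH quench, then RP18 HPLC with 30–70% MeOH gradient. Conversion expressed relative to L-tryptophan; two independent assays.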
# Aspergillus fumigatus [6] = test: Activity at 1.62 uM Aspergillus fumigatus CdpNPT assessed as compound conversion rate at 1 mM after 2 hrs by HPLC analysis in presence of dimethylallyl diphosphate relative to L-tryptophan; outline: as §2
# [7] = target: Tryprostatin B synthase ftmPT1 (Aspergillus fumigatus) (UniProt Q4WAW7); test: Activity at 1.68 uM Aspergillus fumigatus FtmPT1 assessed as compound conversion rate at 1 mM after 2 hrs by HPLC analysis in presence of dimethylallyl diphosphate relative to L-tryptophan; outline: as §2
# [8] = target: Tryprostatin B synthase ftmPT1 (Aspergillus fumigatus) (UniProt Q4WAW7); test: Activity at 1.68 uM Aspergillus fumigatus FtmPT1 assessed as compound conversion rate at 1 mM after 16 hrs by HPLC analysis in presence of dimethylallyl diphosphate relative to L-tryptophan; outline: as §2
# [9] = target: Tryprostatin B synthase ftmPT1 (Aspergillus fumigatus) (UniProt Q4WAW7); test: Activity at 1.12 uM Aspergillus fumigatus FtmPT1 assessed as compound conversion rate at 1 mM after 16 hrs by HPLC analysis in presence of dimethylallyl diphosphate; outline: as §1
# Aspergillus fumigatus [10] = test: Activity at 1.62 uM Aspergillus fumigatus CdpNPT assessed as compound conversion rate at 1 mM after 2 hrs by HPLC analysis in presence of dimethylallyl diphosphate; outline: as §1
# Aspergillus fumigatus [11] = test: Activity at 0.54 uM Aspergillus fumigatus CdpNPT assessed as compound conversion rate at 1 mM after 2 hrs by HPLC analysis in presence of dimethylallyl diphosphate
# Outline: (§3)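 Recombinant His6-CdpNPT (0.11–1.62 µM) with 1 mM substrate and 2 mM DMAPP in 50 mM Tris-HCl pH 7.5, 10 mM CaCl2, 100 µL, 37 °C for 2 h. Heat-inactivated enzyme served as control. Stopped with MeOH, protein spun off, products read by RP18 HPLC as peaks and retention times, conversion from peak areas.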
# Aspergillus fumigatus [12] = test: Activity at 0.11 to 1.62 uM Aspergillus fumigatus CdpNPT assessed as product formation at 1 mM after 2 hrs by HPLC analysis; outline: as §3
# Aspergillus fumigatus [13] = test: Activity at Aspergillus fumigatus CdpNPT by HPLC analysis
# Outline: (§4)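 Kinetics: 2 mM DMAPP (final) with L-tryptophan up to 5 mM, or cyclic dipeptides, in Tris-HCl pH 7.5/CaCl2 at 37 °C. Products quantified by HPLC. Km and kcat from Lineweaver-Burk and Hanes-Woolf plots; kcat/Km expressed as ratio to L-tryptophan.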
# Aspergillus fumigatus [14] = test: Activity at 0.28 uM Aspergillus fumigatus CdpNPT assessed as compound conversion rate at 1 mM after 2 hrs by HPLC analysis in presence of dimethylallyl diphosphate; outline: as §3
# Aspergillus fumigatus [15] = test: Activity at 0.11 uM Aspergillus fumigatus CdpNPT assessed as compound conversion rate at 1 mM after 2 hrs by HPLC analysis in presence of dimethylallyl diphosphate; outline: as §3
# Aspergillus fumigatus [16] = test: Ratio Kcat to Km for Aspergillus fumigatus CdpNPT by HPLC analysis relative to L-tryptophan; outline: as §4
# Aspergillus fumigatus [17] = test: Activity at 1.62 uM Aspergillus fumigatus CdpNPT assessed as compound retention time after 2 hrs by HPLC analysis; outline: as §3
# Aspergillus fumigatus [18] = test: Activity at 1.62 uM Aspergillus fumigatus CdpNPT assessed as compound conversion rate after 2 hrs by HPLC analysis; outline: as §3
# [19] = target: Tryprostatin B synthase ftmPT1 (Aspergillus fumigatus) (UniProt Q4WAW7); test: Activity at 1.12 uM Aspergillus fumigatus FtmPT1 assessed as compound retention time after 2 hrs by HPLC analysis
# Outline: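 His6-FtmPT1 at 1.12 µM, 100 µL, in 50 mM Tris-HCl pH 7.5, 10 mM CaCl2 with DMAPP, 37 °C for 2 h. HPLC product retention time recorded.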
SMILES,Activity (Aspergillus fumigatus [5]) [%],Activity (Aspergillus fumigatus [6]) [%],Activity [7] [%],Activity [8] [%],also measured
O=C1N[C@@H](Cc2c[nH]c3ccccc23)C(=O)N2CCC[C@@H]12,–,–,–,–,Activity [1]: Active; Activity [2]: Active; Ratio [3]: 675; Activity [4]: Active
CC(N)(Cc1c[nH]c2ccccc12)C(=O)O (racemic),24.5,25,< 2.3,1,–
CN[C@@H](Cc1c[nH]c2ccccc12)C(=O)O,114,126,< 3.7,29.4,–
Cn1cc(CC(N)C(=O)O)c2ccccc21 (racemic),< 0.3,< 1.1,< 1.7,< 0.3,–
NC(Cc1c[nH]c2cc(F)ccc12)C(=O)O (racemic),13.8,17.7,55.1,55.5,–
NC(Cc1c[nH]c2ccc(Br)cc12)C(=O)O (racemic),< 0.4,< 1.2,< 1.9,< 0.4,–
N[C@@H](Cc1ccc(O)cc1)C(=O)O,–,–,–,–,Activity [9]: inactive; Activity (Aspergillus fumigatus [10]): inactive
N[C@H](CC(=O)O)Cc1c[nH]c2ccccc12,< 1.1,< 3.4,< 5.5,< 1.1,–
N[C@@H](Cc1c[nH]c2ccc(F)cc12)C(=O)O,1.9,< 0.7,< 1.2,4.3,–
O=C1N[C@H](Cc2c[nH]c3ccccc23)C(=O)N[C@H]1Cc1ccc(O)cc1,–,–,–,–,Activity (Aspergillus fumigatus [11]): Active; Activity (Aspergillus fumigatus [12]): Active; Km (Aspergillus fumigatus [13]): 128 µM; kcat (Aspergillus fumigatus [13]): 0.46 s⁻¹; Activity (Aspergillus fumigatus [14]): Active; Activity (Aspergillus fumigatus [15]): Active; Ratio (Aspergillus fumigatus [16]): 598
Cc1cccc2c(CC(N)C(=O)O)c[nH]c12 (racemic),37.9,50.6,76.4,64.1,–
Cc1ccc2c(CC(N)C(=O)O)c[nH]c2c1 (racemic),13.5,< 0.9,148,96,–
O=C(O)Cc1c[nH]c2ccccc12,45.3,< 1.7,< 2.8,< 0.6,–
Cc1cccc2[nH]cc(CC(N)C(=O)O)c12 (racemic),61.4,72.6,16,19.4,–
N[C@@H](Cc1c[nH]c2ccc(O)cc12)C(=O)O,< 0.3,< 0.8,< 1.3,< 0.3,–
Cc1ccc2[nH]cc(CC(N)C(=O)O)c2c1 (racemic),20.2,< 1.5,< 2.4,10.3,–
NCCc1c[nH]c2ccccc12,< 1,< 3.3,< 5.3,< 1.1,–
N[C@@H](Cc1c[nH]c2ccccc12)C(=O)O,–,–,–,–,Activity (Aspergillus fumigatus [12]): Active; Km (Aspergillus fumigatus [13]): 830 µM; kcat (Aspergillus fumigatus [13]): 0.005 s⁻¹; Activity (Aspergillus fumigatus [17]): 16.5 min; Activity (Aspergillus fumigatus [18]): 18.1%; Activity [19]: 13.9 min
